Measured values: ChEMBL document CHEMBL5724801, “EUbOPEN Chemogenomics Library - Multiplex” (2024)
“And” between values parts separate entries of the source, which are not always exact repeats. Equal entries are not always repeated.

Tested on: HEK-293T
Assay: Multiplex assay against HEK293T
Format: toxicity, cell-based
Conditions: human
In short: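 Tubulin, mitochondrial-mass and membrane-permeability phenotypes are per cents of healthy-nucleus cells. Cells were gated by CellPathfinder machine learning into Hoechst high-intensity objects or normal cells, normal cells into healthy, pyknosed or fragmented nuclei, and pyknosed cells into mitotic or apoptotic. Before that, live cells stained at seeding with Hoechst33342, BioTracker Green Microtubule Cytoskeleton Dye, MitoTracker Red and Annexin V Alexa Fluor 680 were imaged on a CQ1 microscope at 37°C and 5% CO2 after compound addition.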

[1] = 12 h, 1 µM, compound concentration 1 uM
[2] = 12 h, 10 µM, compound concentration 10 uM
[3] = 24 h, 1 µM, compound concentration 1 uM
[4] = 24 h, 10 µM, compound concentration 10 uM
[5] = 48 h, 1 µM, compound concentration 1 uM
[6] = 48 h, 10 µM, compound concentration 10 uM

## CN(C)Cc1cccc(NC(=C2C(=O)Nc3cc(C(=O)N(C)C)ccc32)c2ccccc2)c1
[1]
  Population Apoptotic (%): 14.71% and 13.93%
  Population Hoechst High Intensity Objects (%): 0%
  Population Membrane Permeable-Phenotype (%): 2.97% and 0%
  Population Mitochondria Different-Phenotype (%): 27.72% and 21.05%
  Population Mitotic Cells (%): 85.29% and 86.07%
  Population Normal (%): 100%
  Population Pyknosed Nuclei (%): 32.08% and 85.31%
  Total Cell Count: 424 and 143
[2]
  Population Apoptotic (%): 28.57% and 37.07%
  Population Fragmented Nuclei (%): 3.59% and 6.21%
  Population Hoechst High Intensity Objects (%): 0.65% and 0%
  Population Membrane Permeable-Phenotype (%): 0.65% and 0%
  Population Mitochondria Different-Phenotype (%): 22.58% and 0%
  Population Mitotic Cells (%): 71.43% and 62.93%
  Population Normal (%): 99.35% and 100%
  Population Pyknosed Nuclei (%): 45.75% and 80%
  Population Tubulin-Different-Phenotype (%): 30.97% and 70%
  Total Cell Count: 308 and 145
[3]
  Population Apoptotic (%): 14.29% and 19.69%
  Population Healthy Nuclei (%): 68.64% and 31.44%
  Population Hoechst High Intensity Objects (%): 0% and 1.52%
  Population Membrane Permeable-Phenotype (%): 1.78% and 1.64%
  Population Mitochondria Different-Phenotype (%): 11.17% and 11.48%
  Population Mitotic Cells (%): 85.71% and 80.31%
  Population Normal (%): 100% and 98.48%
  Population Tubulin-Different-Phenotype (%): 15.48% and 9.84%
  Total Cell Count: 574 and 197
[4]
  Population Apoptotic (%): 47.22% and 65.45%
  Population Fragmented Nuclei (%): 1.9% and 4%
  Population Hoechst High Intensity Objects (%): 0%
  Population Membrane Permeable-Phenotype (%): 1.58% and 2.94%
  Population Mitochondria Different-Phenotype (%): 28.85% and 52.94%
  Population Mitotic Cells (%): 52.78% and 34.55%
  Population Normal (%): 100%
  Population Pyknosed Nuclei (%): 29.35% and 73.33%
  Population Tubulin-Different-Phenotype (%): 57.71% and 41.18%
  Total Cell Count: 368 and 150
[5]
  Population Fragmented Nuclei (%): 9.11% and 4.39%
  Population Healthy Nuclei (%): 81.42% and 58.77%
  Population Hoechst High Intensity Objects (%): 0.09% and 1.3%
  Population Membrane Permeable-Phenotype (%): 9.75% and 2.24%
  Population Mitochondria Different-Phenotype (%): 13.07% and 33.58%
  Population Mitotic Cells (%): 98.1% and 79.76%
  Population Normal (%): 99.91% and 98.7%
[6]
  Population Apoptotic (%): 35.58% and 37.33%
  Population Fragmented Nuclei (%): 1.61% and 2.67%
  Population Healthy Nuclei (%): 79.82% and 47.33%
  Population Hoechst High Intensity Objects (%): 0%
  Population Membrane Permeable-Phenotype (%): 2.91% and 2.82%
  Population Mitochondria Different-Phenotype (%): 76.06% and 67.61%
  Population Mitotic Cells (%): 64.42% and 62.67%
  Population Normal (%): 100%
  Population Pyknosed Nuclei (%): 18.57% and 50%

## N#Cc1ccnc(Nc2cc(C3CCN(C4COC4)CC3)cc(N3CCC(F)(F)C3)n2)c1
[1]
  Population Apoptotic (%): 18.37% and 8.2%
  Population Fragmented Nuclei (%): 1.49% and 2.08%
  Population Healthy Nuclei (%): 25.74% and 13.19%
  Population Hoechst High Intensity Objects (%): 0.98% and 0%
  Population Membrane Permeable-Phenotype (%): 0%
  Population Mitotic Cells (%): 81.63% and 91.8%
  Population Normal (%): 99.02% and 100%
  Population Pyknosed Nuclei (%): 72.77% and 84.72%
  Population Tubulin-Different-Phenotype (%): 32.69% and 42.11%
  Total Cell Count: 204 and 144
[2]
  Population Apoptotic (%): 23.38% and 27.5%
  Population Fragmented Nuclei (%): 5.2% and 14.04%
  Population Healthy Nuclei (%): 20.07% and 15.79%
  Population Hoechst High Intensity Objects (%): 0.37% and 0.87%
  Population Mitotic Cells (%): 76.62% and 72.5%
  Population Normal (%): 99.63% and 99.13%
  Population Pyknosed Nuclei (%): 74.72% and 70.18%
  Total Cell Count: 270 and 230
[3]
  Population Apoptotic (%): 44.81% and 25.93%
  Population Fragmented Nuclei (%): 1.81% and 1.57%
  Population Hoechst High Intensity Objects (%): 0.72% and 0.78%
  Population Membrane Permeable-Phenotype (%): 2.56% and 0%
  Population Mitochondria Different-Phenotype (%): 41.88% and 35.29%
  Population Mitotic Cells (%): 55.19% and 74.07%
  Population Normal (%): 99.28% and 99.22%
  Population Pyknosed Nuclei (%): 55.8% and 85.04%
  Population Tubulin-Different-Phenotype (%): 49.57% and 23.53%
  Total Cell Count: 278 and 128
[4]
  Population Apoptotic (%): 63.77% and 56.46%
  Population Fragmented Nuclei (%): 4.87% and 13.57%
  Population Healthy Nuclei (%): 17.6% and 19.91%
  Population Hoechst High Intensity Objects (%): 0.74% and 0%
  Population Membrane Permeable-Phenotype (%): 0% and 9.09%
  Population Mitotic Cells (%): 36.23% and 43.54%
  Population Normal (%): 99.26% and 100%
  Population Pyknosed Nuclei (%): 77.53% and 66.52%
  Total Cell Count: 269 and 221
[5]
  Population Fragmented Nuclei (%): 4.08% and 0.7%
  Population Healthy Nuclei (%): 73.7% and 38.46%
  Population Hoechst High Intensity Objects (%): 0.23% and 0.69%
  Population Membrane Permeable-Phenotype (%): 4.31% and 3.64%
  Population Mitochondria Different-Phenotype (%): 60.62% and 56.36%
  Population Mitotic Cells (%): 69.39% and 90.8%
  Population Normal (%): 99.77% and 99.31%
  Population Pyknosed Nuclei (%): 22.22% and 60.84%
[6]
  Population Apoptotic (%): 88.68% and 82.35%
  Population Fragmented Nuclei (%): 5.62% and 11.71%
  Population Healthy Nuclei (%): 14.98% and 13.66%
  Population Hoechst High Intensity Objects (%): 0.37% and 0.49%
  Population Membrane Permeable-Phenotype (%): 5% and 3.57%
  Population Mitotic Cells (%): 11.32% and 17.65%
  Population Normal (%): 99.63% and 99.51%
  Population Pyknosed Nuclei (%): 79.4% and 74.63%
  Total Cell Count: 268 and 206

## Cc1cc(Nc2ncc(Cl)c(Nc3ccccc3S(=O)(=O)C(C)C)n2)c(OC(C)C)cc1C1CCNCC1 [CERITINIB]
[1]
  Population Apoptotic (%): 15.93% and 15.13%
  Population Fragmented Nuclei (%): 1.92% and 4.62%
  Population Hoechst High Intensity Objects (%): 1.88% and 0.76%
  Population Membrane Permeable-Phenotype (%): 1.35% and 0%
  Population Mitochondria Different-Phenotype (%): 32.43% and 80%
  Population Mitotic Cells (%): 84.07% and 84.87%
  Population Normal (%): 98.12% and 99.24%
  Population Pyknosed Nuclei (%): 69.73% and 91.54%
  Population Tubulin-Different-Phenotype (%): 50% and 80%
  Total Cell Count: 266 and 131
[2]
  Population Apoptotic (%): 30.99% and 76.42%
  Population Fragmented Nuclei (%): 1.54% and 6.06%
  Population Healthy Nuclei (%): 2.15% and 0.76%
  Population Hoechst High Intensity Objects (%): 1.22% and 0%
  Population Membrane Permeable-Phenotype (%): 0%
  Population Mitotic Cells (%): 69.01% and 23.58%
  Population Normal (%): 98.78% and 100%
  Population Pyknosed Nuclei (%): 96.31% and 93.18%
  Total Cell Count: 329 and 132
[3]
  Population Apoptotic (%): 45.74% and 45.87%
  Population Fragmented Nuclei (%): 2.55% and 3.68%
  Population Hoechst High Intensity Objects (%): 0% and 0.73%
  Population Membrane Permeable-Phenotype (%): 0%
  Population Mitochondria Different-Phenotype (%): 64.49% and 77.27%
  Population Mitotic Cells (%): 54.26% and 54.13%
  Population Normal (%): 100% and 99.27%
  Population Pyknosed Nuclei (%): 47.08% and 80.15%
  Population Tubulin-Different-Phenotype (%): 71.01% and 54.55%
  Total Cell Count: 274 and 137
[4]
  Population Apoptotic (%): 64.24% and 88.24%
  Population Fragmented Nuclei (%): 1.89% and 7.03%
  Population Healthy Nuclei (%): 2.84% and 0%
  Population Hoechst High Intensity Objects (%): 0%
  Population Membrane Permeable-Phenotype (%): 0%
  Population Mitochondria Different-Phenotype (%): 88.89%
  Population Normal (%): 100%
  Population Pyknosed Nuclei (%): 95.27% and 92.97%
  Population Tubulin-Different-Phenotype (%): 100%
  Total Cell Count: 317 and 128
[5]
  Population Apoptotic (%): 27.27% and 48.81%
  Population Fragmented Nuclei (%): 2.27% and 3.2%
  Population Healthy Nuclei (%): 75% and 29.6%
  Population Hoechst High Intensity Objects (%): 0.21% and 1.57%
  Population Membrane Permeable-Phenotype (%): 1.38% and 2.7%
  Population Mitochondria Different-Phenotype (%): 68.6% and 81.08%
  Population Mitotic Cells (%): 72.73% and 51.19%
  Population Normal (%): 99.79% and 98.43%
  Population Pyknosed Nuclei (%): 22.73% and 67.2%
[6]
  Population Apoptotic (%): 62.54% and 87.16%
  Population Fragmented Nuclei (%): 1.6% and 9.02%
  Population Healthy Nuclei (%): 7.99% and 9.02%
  Population Hoechst High Intensity Objects (%): 0%
  Population Membrane Permeable-Phenotype (%): 0% and 8.33%
  Population Mitochondria Different-Phenotype (%): 92% and 91.67%
  Population Mitotic Cells (%): 37.46% and 12.84%
  Population Normal (%): 100%
  Population Pyknosed Nuclei (%): 90.42% and 81.95%
  Population Tubulin-Different-Phenotype (%): 52% and 91.67%
  Total Cell Count: 313 and 133
